Laboratory results: PMC3646584 (Journal of medicinal chemistry, 2013)

What was measured:
[1] = tested on: Jurkat, HT-29, and HeLa cells; test: Cell cycle analysis by flow cytometry; format: cell-based, human; details: for lowest concentration giving a rise in G2/M cells: 24 h treatment
Method in brief: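 Cells were treated for 24 h with graded compound concentrations (HeLa: 5 × 10^5 exponentially growing cells). They were collected, fixed in ice-cold 70% ethanol, and treated with lysis buffer containing RNase A and 0.1% Triton X-100. After PI staining, DNA content was read by flow cytometry. Cell-cycle phase percentages came from DNA histogram analysis.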

[2] = tested on: HeLa cells; test: Western blot analysis of cell cycle and apoptosis proteins; format: cell-based, human
Method in brief: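 HeLa cells were treated for 24 or 48 h. They were washed twice in ice-cold PBS and lysed on ice for 30 min, and the lysates were cleared at 15000g, 4 °C, 10 min. Protein was measured by BCA, and 20 μg per lane was run on 7.5–15% SDS–PAGE, then blotted to PVDF and blocked overnight at 4 °C. Membranes were probed 2 h at room temperature for cyclin B, p-cdc2 Tyr15, PARP and Xiap, with peroxidase secondary for 60 min and ECL detection. They were stripped and reprobed for β-actin.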

[3] = tested on: HeLa cells; test: Annexin-V/PI apoptosis assay; format: cell-based, human; details: 24 or 48 h, concentration- and time-dependent
[4] = Cytotoxicity for resting peripheral blood lymphocytes; format: cell-based; details: human
Method in brief: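 Donor PBLs were separated on a Lymphoprep gradient, washed, and kept overnight in RPMI-1640 with 10% FBS. Nonadherent cells were resuspended at 5 × 10^5 cells/mL without PHA (resting) and exposed to graded compound for 72 h. Viability was read by MTT. IC50 is given as mean ± SEM from three separate experiments.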

[5] = Cytotoxicity for PHA-stimulated peripheral blood lymphocytes; format: cell-based; details: human, PHA-stimulated (proliferating) peripheral blood lymphocytes
Method in brief: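 PBLs from healthy donors were isolated on a Lymphoprep gradient, washed, and rested overnight at 1.0 × 10^6 cells/mL in RPMI-1640 with 10% FBS. Nonadherent cells were reseeded at 5 × 10^5 cells/mL in growth medium containing 2.5 μg/mL PHA. Graded compound was added and viability read by MTT after 72 h. IC50 is given as mean ± SEM of three separate experiments.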

[6] = tested on: panel of seven human cancer cell lines; test: Antiproliferative activity across the panel of seven human cancer cell lines; format: cell-based; details: read-out: IC50 values across the cell line panel
Method in brief: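 Jurkat, SEM and HL-60 cells were grown in RPMI-1640; MCF-7, A549, HeLa and HT-29 cells in DMEM; both with 10% FBS plus penicillin/streptomycin. 8 × 10^3 cells/well were held 18 h at 37 °C, 5% CO2, then given fresh medium with graded compound (DMSO ≤0.25%) for 72 h. Viability was read by MTT. […] Mean ± SE, ≥3 independent experiments.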

[7] = tested on: BNL 1ME A.7R.1 allografts; test: Syngeneic hepatocellular carcinoma allograft model; format: in vivo, Balb/c mice; details: 5 mg/kg ip daily for seven days
Method in brief: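 Male Balb/c mice, 8 weeks old, received 10^7 syngeneic hepatocarcinoma cells in 200 μL sterile PBS subcutaneously in the dorsal region. At ~100 mm3, fifteen mice were randomised into three groups of five. Groups got vehicle (0.9% NaCl, 5% PEG 400, 0.5% Tween 80), test compound, or reference, each at 5 mg/kg ip daily for 7 days. Body weight was tracked as mean ± SEM; two-sided Student's t test.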

[8] = tested on: HeLa cells; test: ROS production; format: cell-based, human; details: HE or H2-DCFDA, 24 or 48 h
Method in brief: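 After 24 or 48 h exposure to the test compound (DMSO at most 0.25%), cells were stained with hydroethidine (HE) or H2-DCFDA and ROS were read by flow cytometry. Results are the mean ± SEM from three independent experiments.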

[9] = tested on: HeLa cells; test: Mitochondrial membrane potential; format: cell-based, human; details: JC-1, 24 or 48 h
Method in brief: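 HeLa cells exposed to the test compound at the stated concentrations for 24 or 48 h, with DMSO at no more than 0.25%, then stained with the lipophilic cationic dye JC-1 to monitor mitochondrial membrane potential. Values are the mean ± SEM of three independent experiments.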

[10] = tested on: A549-T12; test: Cell growth inhibition, drug-resistant cell line study; format: cell-based, human; details: for IC50: Homo sapiens; for resistance ratio: IC50 A549-T12 / IC50 A549
Method in brief: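 Cells seeded at 8 × 10^3 per well and preincubated 18 h at 37 °C in humidified 5% CO2. Medium then replaced with fresh medium holding test compound at several concentrations (10 mM DMSO stocks; final DMSO ≤0.25%) for 72 h at 37 °C. Viability by MTT. […] Parental A549 grown in DMEM with 10% FBS.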

[11] = tested on: A549; test: In vitro cell growth inhibition; format: cell-based; details: Homo sapiens

IC50 [10] [nM] | IC50 [11] [nM] | SMILES | cells arrested in G2/M ([1]; 24 h, at higher concentrations) | lowest concentration giving a rise in G2/M cells [1] [nM] | cyclin B expression ([2]; 10 or 100 nM, 24 or 48 h) | expression of phosphorylated cdc2 (Tyr15) ([2]; 10 or 100 nM, 24 or 48 h) | concentration at which PARP cleavage was detectable ([2]; 24 h) [nM] | Xiap expression ([2]; 24 h, even at 10 nM) | caspase activation ([2]; Western blot, HeLa) | annexin-V-positive cells vs control [3] | IC50 at 72 h [4] [nM] | IC50 at 72 h [5] [nM] | IC50 [6] [nM] | body weight change during treatment [7] | ROS production vs control cells [8] | proportion of cells with depolarized mitochondria [9] | resistance ratio [10]
– | – | COC(=O)c1sc2cc(OC)ccc2c1Nc1cc(OC)c(OC)c(OC)c1 [4i, Methyl 6-Methoxy-3-[(3,4,5-trimethoxyphenyl)amino]-1-benzo-[b]thiophene-2-carboxylate] | more than 80% | 20 | no significant variations | dramatic decrease | 10 | almost eliminated | induced proteolytic cleavage of caspase-9 and caspase-3 | accumulation of annexin-V-positive cells | > 10000 | 2800 ± 1200 | 0.28 to 10 | only a small decrease in body weight | induced the production of significant amounts of ROS | time- and concentration-dependent increase | –
12.6 ± 2.9 | 8.5 ± 1.9 | COC(=O)c1sc2ncccc2c1Nc1cc(OC)c(OC)c(OC)c1 [4l, Methyl 3-[(3,4,5-Trimethoxyphenyl)amino]thieno[2,3-b]pyridine-2-carboxylate] | – | – | – | – | – | – | – | – | – | – | – | – | – | – | 1.5
19.5 ± 2.3 | 16.2 ± 4.4 | CCOC(=O)c1sc2ncccc2c1Nc1cc(OC)c(OC)c(OC)c1 [4m, Ethyl 3-[(3,4,5-Trimethoxyphenyl)amino]thieno[2,3-b]pyridine-2-carboxylate] | – | – | – | – | – | – | – | – | – | – | – | – | – | – | 1.2
– | – | COC(=O)c1sc2nc(C)ccc2c1Nc1cc(OC)c(OC)c(OC)c1 [4n, Methyl 6-Methyl-3-[(3,4,5-trimethoxyphenyl)amino]thieno[2,3-b]pyridine-2-carboxylate] | – | 20 | – | – | – | – | – | accumulation of annexin-V-positive cells | > 10000 | – | – | – | induced the production of significant amounts of ROS | time- and concentration-dependent increase | –
